# From ChEMBL document CHEMBL1165991, “Synthesis and in vitro evaluation of novel 1,2,4-triazine derivatives as neuroprotective agents” (Bioorg Med Chem, 2010)
# Calls of active or inactive are those of the source. No cut-off for these calls is given here.
# Experiments:
# PC-12 [1] = experiment: Neuroprotective activity in differentiated rat PC12 cells assessed as decrease of H2O2-induced cleaved caspase 3 level treated 3 hrs before H2O2 challenge measured after 24 hrs by Western blot relative to untreated control; format: functional
# Procedure, shortened: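 PC12 cells grown in DMEM with 10% FBS at 37 °C, 5% CO2, and differentiated with NGF (50 ng/ml) every other day for 6 days. Pretreated 3 h with compound, then H2O2 (150 μM) added with compound for 24 h. Twenty μg protein run on 12% SDS-PAGE and blotted for cleaved caspase-3, reprobed for β-actin. ECL detection, densitometry ratio, median of three independent experiments.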
# PC-12 [2] = experiment: Neuroprotective activity in rat differentiated PC12 cells assessed as protection against H2O2-induced cell death at 10 uM treated 3 hrs before H2O2 challenge measured after 24 hrs by MTT assay relative to control; format: functional
# Procedure, shortened: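 Rat PC12 cells grown in DMEM with 10% FBS and penicillin–streptomycin at 37 °C, 5% CO2, then differentiated with NGF (50 ng/ml) every other day for 6 days. Compounds (0.5–20 µM) were added 3 h before H2O2 (150 µM) and kept present for 24 h more. MTT reduction, formazan dissolved in DMSO, A550; % of control cells; mean ± S.D., n = 3.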
# PC-12 [3] = experiment: Neuroprotective activity in differentiated rat PC12 cells assessed as inhibition of H2O2-induced NF-kappaB nucleus accumulation treated 3 hrs before H2O2 challenge measured after 24 hrs by Western blot relative to untreated control; format: functional
# Procedure, shortened: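 Differentiated PC12 cells were pretreated 3 h with compound, then given H2O2 150 μM for 24 h. Nuclear protein (20 μg) was run on 12% SDS–PAGE, blotted to PVDF, probed with anti-NF-κB and reprobed for β-actin, with ECL detection. Band densities were taken as a ratio; median of three independent experiments.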
# PC-12 [4] = experiment: Cytotoxicity against rat differentiated PC12 cells at 0.5 to 20 uM after 24 hrs by MTT assay; format: cell-based; settings: pc-12, 24 h
# Procedure, shortened: (§1)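 PC12 cells grown in DMEM with 10% FBS and penicillin–streptomycin at 37 °C, 5% CO2. Differentiated cells were primed with NGF 50 ng/ml every other day for 6 days; undifferentiated cells had no NGF. Compound 0.5–20 μM without H2O2; MTT read at 24 h. Formazan dissolved in DMSO, A550 as % of control; mean ± S.D., n = 3.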
# PC-12 [5] = experiment: Neuroprotective activity in rat undifferentiated PC12 cells assessed as protection against H2O2-induced cell death at 10 uM treated 3 hrs before H2O2 challenge measured after 24 hrs by MTT assay relative to control; format: functional
# Procedure, shortened: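 Undifferentiated rat PC12 cells, grown in DMEM with 10% FBS and penicillin–streptomycin at 37 °C, 5% CO2, were seeded in 96-well plates. They were pretreated 3 h with compounds (0.5–20 µM), then exposed to H2O2 for 24 h. Viability was read by MTT reduction, formazan dissolved in DMSO, A550, as % of control; mean ± S.D., n = 3.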
# PC-12 [6] = experiment: Cytotoxicity against rat undifferentiated PC12 cells at 0.5 to 20 uM after 24 hrs by MTT assay; format: cell-based; settings: pc-12, 24 h; procedure, shortened: as §1
# PC-12 [7] = experiment: Neuroprotective activity in differentiated rat PC12 cells assessed as protection against H2O2-induced apoptosis at 10 uM treated 3 hrs before H2O2 challenge measured after 24 hrs by acridine orange/ethidium bromide double staining method; format: functional
# Procedure, shortened: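 NGF-differentiated PC12 cells were pretreated with compound, then given H2O2 150 μM for 24 h. Cells were harvested, washed in PBS and set to 10^6/ml, then stained with AO/EB (1:1, final 100 μg/ml). Fluorescence microscopy scored viable, early or late apoptotic, and necrotic nuclei in 10 random fields; three repeats.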
# PC-12 [8] = experiment: Neuroprotective activity in rat NGF treated differentiated PC12 cells assessed as restoration of H2O2-induced neuronal shape change at 10 uM treated 3 hrs before H2O2 challenge measured after 24 hrs by fluorescence microscopy analysis; format: functional, cell-based
# Procedure, shortened: (§2)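 PC12 cells were differentiated with NGF 50 ng/ml for 6 days, pretreated 3 h with compound, then exposed to H2O2 150 μM for 24 h. Morphology was judged by microscopy: cell shape, attachment to the plate surface and inter-neuronal networks.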
# PC-12 [9] = experiment: Neuroprotective activity in rat differentiated PC12 cells assessed as protection against H2O2-induced cell death at 0.5 to 20 uM treated 3 hrs before H2O2 challenge measured after 24 hrs by MTT assay relative to control; format: functional, cell-based
# Procedure, shortened: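 NGF-differentiated PC12 cells (50 ng/ml every other day, 6 days) were pretreated 3 h with compound at 0.5–20 μM, then given H2O2 150 μM with compound for a further 24 h. Viability by MTT: formazan in DMSO, A550, expressed as % of control cells; mean ± S.D., n = 3.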
# PC-12 [10] = experiment: Neuroprotective activity in rat NGF treated differentiated PC12 cells assessed as restoration of H2O2-induced network changes at 10 uM treated 3 hrs before H2O2 challenge measured after 24 hrs by fluorescence microscopy analysis; format: functional, cell-based; procedure, shortened: as §2
# PC-12 [11] = experiment: Neuroprotective activity in rat NGF treated differentiated PC12 cells assessed as restoration of H2O2-induced detached from culture plate at 10 uM treated 3 hrs before H2O2 challenge measured after 24 hrs by fluorescence microscopy analysis; format: functional, cell-based; procedure, shortened: as §2
SMILES,fold change (FC) (PC-12 [1]),Activity (PC-12 [2]),fold change (FC) (PC-12 [3]),Activity (PC-12 [4]),Activity (PC-12 [5]),Activity (PC-12 [6]),Activity (PC-12 [7]),Activity (PC-12 [8]),Activity (PC-12 [9]),Activity (PC-12 [10]),Activity (PC-12 [11])
CSc1nnc(-c2ccccc2)c(-c2ccccc2)n1,1.91,47%,1.79,Non-toxic,53%,Non-toxic,35%,,,,
CCCSc1nnc(-c2ccccc2)c(-c2ccccc2)n1,,,,,,,,inactive,inactive,inactive,inactive
CCCCSc1nnc(-c2ccccc2)c(-c2ccccc2)n1,,,,,,,,,inactive,,
CCCSc1nnc(-c2ccc(Cl)cc2)c(-c2ccc(Cl)cc2)n1,1.92,45%,1.89,Non-toxic,60%,Non-toxic,40%,,,,
CCCCSc1nnc(-c2ccc(Cl)cc2)c(-c2ccc(Cl)cc2)n1,1.83,50%,1.78,Non-toxic,63%,Non-toxic,40%,,,,
CCSc1nnc(-c2ccc(Cl)cc2)c(-c2ccc(Cl)cc2)n1,2,,2,Non-toxic,58%,Non-toxic,40%,,,,
CCSc1nnc(-c2ccccc2)c(-c2ccccc2)n1,1.64,54%,1.56,Non-toxic,59%,Non-toxic,45%,,,,
CSc1nnc(-c2ccc(Cl)cc2)c(-c2ccc(Cl)cc2)n1,4.59,83%,4.04,Non-toxic,88%,Non-toxic,20%,Active,,Active,Active
